Assay results as given in ChEMBL document CHEMBL3627614, “Structure-based design, synthesis, X-ray studies, and biological evaluation of novel HIV-1 protease inhibitors containing isophthalamide-derived P2-ligands” (Bioorg Med Chem Lett, 2015).

Legend:
[1] = molecular target: Protease (Human immunodeficiency virus 1, UniProt Q9YQ12); assay: Inhibition of HIV-1 protease by fluorometric assay
Procedure, shortened: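 Run by a previously published protease assay protocol, with inhibitory potency reported as the inhibition constant Ki.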

[2] = tested on: Human immunodeficiency virus 1; assay: Antiviral activity against HIV-1 LAI infected in MT-2 cells measured after 7 days by MTT assay; assay type: functional, organism-based; settings: Human immunodeficiency virus 1, LAI, MT2, 168 h

Chain of Protease (Q9YQ12 whole entry): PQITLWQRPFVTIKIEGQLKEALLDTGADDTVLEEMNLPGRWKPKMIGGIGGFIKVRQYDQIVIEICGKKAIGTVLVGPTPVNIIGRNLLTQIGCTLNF

Row | SMILES | Ki [1] [nM] | IC50 [2] [nM]
1 | CCCN(C)C(=O)c1cccc(C(=O)N[C@@H](Cc2ccccc2)[C@H](O)CN(CC(C)C)S(=O)(=O)c2ccc(OC)cc2)c1 | 5.1 | –
2 | COc1ccc(S(=O)(=O)N(CC(C)C)C[C@@H](O)[C@H](Cc2ccccc2)NC(=O)c2cccc(C(=O)N3CCN(C)CC3)c2)cc1 | 0.54 | 45
3 | Cc1coc(CN(C)C(=O)c2cccc(C(=O)N[C@@H](Cc3ccccc3)[C@H](O)CN(CC(C)C)S(=O)(=O)c3ccc(CO)cc3)c2)n1 | 0.63 | –
4 | COC[C@H]1C[C@H](O)CN1C(=O)c1cccc(C(=O)N[C@@H](Cc2ccccc2)[C@H](O)CN(CC(C)C)S(=O)(=O)c2ccc(OC)cc2)c1 | 0.27 | 389
5 | COc1ccc(S(=O)(=O)N(CC(C)C)C[C@@H](O)[C@H](Cc2ccccc2)NC(=O)c2cc(C)cc(C(=O)N(C)Cc3nc(C)oc3C)c2)cc1 | 0.21 | 31
6 | CCCNC(=O)c1cccc(C(=O)N[C@@H](Cc2ccccc2)[C@H](O)CN(CC(C)C)S(=O)(=O)c2ccc(OC)cc2)c1 | 25.1 | –
7 | COC[C@@H]1C[C@@H](O)CN1C(=O)c1cccc(C(=O)N[C@@H](Cc2ccccc2)[C@H](O)CN(CC(C)C)S(=O)(=O)c2ccc(OC)cc2)c1 | 2.85 | 178
8 | CCCN(CCC)C(=O)c1cccc(C(=O)N[C@@H](Cc2ccccc2)[C@H](O)CN(CC(C)C)S(=O)(=O)c2ccc(OC)cc2)c1 | 12.4 | > 1000
9 | COC[C@@H]1C[C@H](O)CN1C(=O)c1cccc(C(=O)N[C@@H](Cc2ccccc2)[C@H](O)CN(CC(C)C)S(=O)(=O)c2ccc(OC)cc2)c1 | 1.5 | > 1000
10 | COc1ccc(S(=O)(=O)N(CC(C)C)C[C@@H](O)[C@H](Cc2ccccc2)NC(=O)c2cccc(C(=O)N(C)Cc3nc(C)oc3C)c2)cc1 | 0.17 | 14
11 | COc1ccc(S(=O)(=O)N(CC(C)C)C[C@@H](O)[C@H](Cc2ccccc2)NC(=O)c2cccc(C(=O)N3CCOCC3)c2)cc1 | 0.42 | 25
12 | CCCN(C)C(=O)c1cc(OC)cc(C(=O)N[C@@H](Cc2ccccc2)[C@H](O)CN(CC(C)C)S(=O)(=O)c2ccc(OC)cc2)c1 | 20.4 | –
13 | COC[C@H]1C[C@@H](O)CN1C(=O)c1cccc(C(=O)N[C@@H](Cc2ccccc2)[C@H](O)CN(CC(C)C)S(=O)(=O)c2ccc(OC)cc2)c1 | 0.27 | 190
14 | COCc1coc(CN(C)C(=O)c2cccc(C(=O)N[C@@H](Cc3ccccc3)[C@H](O)CN(CC(C)C)S(=O)(=O)c3ccc(OC)cc3)c2)n1 | 0.31 | 25
15 | CCCN(C)C(=O)c1cc(NC)cc(C(=O)N[C@@H](Cc2ccccc2)[C@H](O)CN(CC(C)C)S(=O)(=O)c2ccc(OC)cc2)c1 | 158 | –
